Active and inactive are the calls of the source. No cut-off for these calls is given here.
Key:
[1] = test system: SN12C; experiment: Cytotoxicity against human SN12C cells by SRB assay; format: functional
[2] = test system: HCT-116; experiment: Cytotoxicity against human HCT116 cells by SRB assay; format: functional
[3] = test system: UACC-62; experiment: Cytotoxicity against human UACC62 cells by SRB assay; format: functional
[4] = target: T1, DNA topoisomerase 1 (Homo sapiens) (UniProt P11387); experiment: Inhibition of human recombinant topoisomerase 1 using radiolabeled DNA as substrate after 20 mins by SDS-PAGE
T1 sequence (whole entry): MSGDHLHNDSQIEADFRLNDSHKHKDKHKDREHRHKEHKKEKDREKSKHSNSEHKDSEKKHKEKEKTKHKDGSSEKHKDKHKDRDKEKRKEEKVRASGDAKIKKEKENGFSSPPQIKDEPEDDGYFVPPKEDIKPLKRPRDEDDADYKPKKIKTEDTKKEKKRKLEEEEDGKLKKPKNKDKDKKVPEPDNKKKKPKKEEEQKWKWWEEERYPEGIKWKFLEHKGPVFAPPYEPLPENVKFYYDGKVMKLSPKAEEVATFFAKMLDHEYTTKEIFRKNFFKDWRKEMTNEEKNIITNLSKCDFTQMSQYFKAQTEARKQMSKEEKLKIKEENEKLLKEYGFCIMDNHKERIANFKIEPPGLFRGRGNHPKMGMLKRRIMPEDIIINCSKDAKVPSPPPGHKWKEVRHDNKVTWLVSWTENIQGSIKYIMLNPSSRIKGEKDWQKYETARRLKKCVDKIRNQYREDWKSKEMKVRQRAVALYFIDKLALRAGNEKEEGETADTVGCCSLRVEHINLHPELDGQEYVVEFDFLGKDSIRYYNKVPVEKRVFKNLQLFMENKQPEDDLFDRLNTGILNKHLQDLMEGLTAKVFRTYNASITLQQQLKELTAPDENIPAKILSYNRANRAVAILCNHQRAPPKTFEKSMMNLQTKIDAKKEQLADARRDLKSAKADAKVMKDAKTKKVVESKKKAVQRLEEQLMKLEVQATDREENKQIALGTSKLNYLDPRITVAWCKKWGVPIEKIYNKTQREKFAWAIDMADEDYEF
In short: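 A 117 bp oligonucleotide was 3′-end-labelled with [α-32P]dGTP by Klenow fill-in. Reactions were stopped with 0.5% SDS and run on 20% denaturing polyacrylamide gels. Cleavage bands were scored visually on a semiquantitative scale.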

[5] = test system: OVCAR-3; experiment: Cytotoxicity against human OVCAR3 cells by SRB assay; format: functional
[6] = test system: MCF7; experiment: Cytotoxicity against human MCF7 cells by SRB assay; format: functional
[7] = test system: DU-145; experiment: Cytotoxicity against human DU145 cells by SRB assay; format: functional
[8] = test system: SF-539; experiment: Cytotoxicity against human SF539 cells by SRB assay; format: functional
[9] = test system: HOP-62; experiment: Cytotoxicity against human HOP62 cells by SRB assay; format: functional
[10] = target: T1, DNA topoisomerase 1 (Homo sapiens); experiment: Inhibition of human recombinant topoisomerase 1 using radiolabeled DNA as substrate at 0.1 to 100 uM after 20 mins by SDS-PAGE
In short: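 Baculovirus-purified human recombinant Top1 with ~2 nM of a 117 bp oligonucleotide, 3′-end-labeled with [α-32P]dGTP by Klenow fill-in. Drugs at 0.1, 1, 10, 100 μM; 25 °C, 20 min. Stopped with 0.5% SDS, run on 20% denaturing PAGE, phosphorimaged. Cleavage bands scored visually against camptothecin standard.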

[11] = Cytotoxicity against human KB 3.1 cells after 72 hrs by MTT assay; format: functional; conditions: KB 3-1, 72 h
In short: (§1)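 Cells were seeded 24 h before dosing and exposed continuously for 72 h. Growth was read by colorimetric MTS assay and expressed relative to vehicle-treated controls set at 100. GI50 is the level giving 50% growth inhibition, from at least two independent determinations. HCT116 and siTop1 cells were kept in RPMI 1640/10% FBS with 100 μg/mL hygromycin; RC0.1 in RPMI 1640/10% FBS.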

[12] = Cytotoxicity against vinblastine-resistant human KBV1 cells after 72 hrs by MTT assay; format: functional; conditions: KB-V1, 72 h; in short: as §1
[13] = test system: HCT-116; experiment: Induction of DNA damage in human HCT116 cells assessed as induction of histone gamma-H2AX level at 1 uM after 1 hr by flow cytometry
[14] = Resistance ratio of GI50 for vinblastine-resistant human KBV1 cells to GI50 for human KB 3.1 cells; format: functional
[15] = Cytotoxicity against human RC0.1 cells after 72 hrs by MTT assay; format: functional; in short: as §1
[16] = target: T1, DNA topoisomerase 1 (Homo sapiens); experiment: Inhibition of human recombinant topoisomerase 1 in human HCT116 cells assessed as reversal of topoisomerase 1-DNA cleavage complex stabilization at 1 uM incubated for 1 hr followed by compound washout measured after 24 hrs by DNA immunoblotting analysis; format: cell-based; conditions: HCT-116
In short: (§2)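 10^6 HCT116 cells were treated with 1 μM for 1 h, and for reversal were held in drug-free medium for the set times. Cells were lysed with DNAzol and genomic DNA was isolated and sonicated. Serial dilutions were slot-blotted onto membranes and Top1–DNA complexes detected with the C21 anti-Top1 monoclonal antibody by immunoblotting (ICE method).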

[17] = test system: DU-145; experiment: Cytotoxicity against human DU145 cells after 72 hrs by MTT assay; format: functional; conditions: DU-145, 72 h; in short: as §1
[18] = target: T1, DNA topoisomerase 1 (Homo sapiens); experiment: Inhibition of human recombinant topoisomerase 1 in human HCT116 cells assessed as DNA-protein cross linking at 1 uM incubated for 1 hr followed by compound washout measured after 1 hr; format: cell-based; conditions: HCT-116
In short: (§3)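 In HCT116 cells, Top1 cleavage complexes were quantified as DNA–protein cross-links by alkaline elution, plotting the fraction of DNA retained on the filter against time. Persistence was read 1 h after drug removal. The negative control was untreated cells given 30 Gy irradiation to create strand breaks.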

[19] = test system: HCT-116; experiment: Cell cycle arrest in human HCT116 cells assessed as accumulation at G2 phase at 1 uM incubated for 1 hr followed by compound washout measured after 6 to 48 hrs by propidium iodide staining-based FACS analysis; format: functional
In short: (§4)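 HCT116 cells exposed to 1 μM drug for 1 h, then kept in drug-free medium for the stated times. Fixed cells were stained with propidium iodide and analysed by flow cytometry for DNA content histograms. Phase distributions were computed from the histograms.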

[20] = test system: HCT-116; experiment: Cell cycle arrest in human HCT116 cells assessed as accumulation at S phase at 1 uM incubated for 1 hr followed by compound washout measured after 3 hrs by propidium iodide staining-based FACS analysis; format: functional; in short: as §4
[21] = test system: HCT-116; experiment: Cytotoxicity against human HCT116 cells after 72 hrs by MTT assay; format: functional; conditions: HCT-116, 72 h; in short: as §1
[22] = test system: DU-145; experiment: Resistance ratio of GI50 for human RC0.1 cells to GI50 for human DU145 cells; format: functional
In short: (§5)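 Relative resistance = GI50 in the resistant subline divided by GI50 in the parental line. Both GI50s came from 72 h continuous-exposure MTS growth assays, each based on at least two independent determinations.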

[23] = Cytotoxicity against human H460 cells after 72 hrs by MTT assay; format: functional; conditions: NCI-H460, 72 h; in short: as §1
[24] = target: T1, DNA topoisomerase 1 (Homo sapiens); experiment: Inhibition of human recombinant topoisomerase 1 in human HCT116 cells assessed as DNA-protein cross linking at 1 uM after 1 hr; format: cell-based; conditions: HCT-116; in short: as §3
[25] = test system: HCT-116; experiment: Resistance ratio of GI50 for human HCT116 cells transfected with Top1-siRNA to GI50 for human HCT116 cells; format: functional; in short: as §5
[26] = target: T1, DNA topoisomerase 1 (Homo sapiens); experiment: Inhibition of human recombinant topoisomerase 1 in human HCT116 cells assessed as reversal of topoisomerase 1-DNA cleavage complex stabilization at 1 uM incubated for 1 hr followed by compound washout measured up to 6 hrs by DNA immunoblotting analysis; format: cell-based; conditions: HCT-116; in short: as §2
[27] = test system: HCT-116; experiment: Cytotoxicity against human HCT116 cells transfected with Top1-siRNA after 72 hrs by MTT assay; format: functional; conditions: HCT-116, 72 h; in short: as §1
[28] = test system: HCT-116; experiment: Cell cycle arrest in human HCT116 cells at 1 uM after 1 hr by propidium iodide staining-based FACS analysis; format: functional; in short: as §4
[29] = target: T1, DNA topoisomerase 1 (Homo sapiens); experiment: Inhibition of human recombinant topoisomerase 1 in human HCT116 cells assessed as stabilization of topoisomerase 1-DNA cleavage complex at 1 uM after 1 hr by DNA immunoblotting analysis; format: cell-based; conditions: HCT-116; in short: as §2
[30] = Resistance ratio of GI50 for human mitoxantrone-resistant H460 cells to GI50 for human H460 cells; format: functional; in short: as §5
[31] = test system: HCT-116; experiment: Cell cycle arrest in human HCT116 cells at 1 uM incubated for 1 hr followed by compound washout measured up to 1 hr by propidium iodide staining-based FACS analysis; format: functional; in short: as §4
[32] = Cytotoxicity against human mitoxantrone-resistant H460 cells after 72 hrs by MTT assay; format: functional; conditions: NCI-H460, 72 h; in short: as §1

CN(C)CCCn1c2c(c3ccc([N+](=O)[O-])cc3c1=O)C(=O)c1cccnc1-2
GI50 [1]: 1560 nM
GI50 [2]: 486 nM
GI50 [3]: 3400 nM
inhibition [4]: Active
GI50 [5]: 3120 nM
GI50 [6]: 474 nM
GI50 [7]: 1550 nM
GI50 [8]: 3140 nM
GI50 [9]: 1940 nM

COc1cnc2c(c1)C(=O)c1c-2n(CCCN2CCC(O)CC2)c(=O)c2cc([N+](=O)[O-])ccc12
GI50 [1]: < 10 nM
GI50 [2]: 10 nM
GI50 [3]: < 10 nM
GI50 [5]: 58 nM
GI50 [6]: < 10 nM
GI50 [7]: < 10 nM
inhibition [10]: Active
GI50 [8]: 10 nM
GI50 [9]: < 10 nM

COc1cnc2c(c1)C(=O)c1c-2n(CCCN2CCOCC2)c(=O)c2cc(OC)c(OC)cc12
inhibition [4]: Active

COc1cccc2c1C(=O)c1c(O)c3c(c(O)c1C2=O)C[C@@](O)(C(=O)CO)C[C@@H]3O[C@H]1C[C@H](N)[C@H](O)[C@H](C)O1 [DOXORUBICIN]
GI50 [11]: 676 nM
GI50 [12]: > 1000 nM

COc1cnc2c(c1)C(=O)c1c-2n(CCCNCCO)c(=O)c2cc([N+](=O)[O-])ccc12
GI50 [1]: < 10 nM
GI50 [2]: < 10 nM
GI50 [3]: < 10 nM
GI50 [5]: 35 nM
GI50 [6]: < 10 nM
GI50 [7]: < 10 nM
inhibition [10]: Active
GI50 [8]: 14 nM
GI50 [9]: < 10 nM

COc1cnc2c(c1)C(=O)c1c-2n(CCCn2ccnc2)c(=O)c2cc([N+](=O)[O-])ccc12.Cl
Activity [13]: 37.3%
RatioGI50 [14]: 1.02
GI50 [1]: < 10 nM
GI50 [2]: < 10 nM
GI50 [3]: < 10 nM
GI50 [15]: > 1000 nM
GI50 [5]: 25 nM
inhibition [16]: Active
GI50 [17]: 45.7 nM
inhibition [18]: Active
GI50 [11]: 417 nM
GI50 [6]: < 10 nM
Activity [19]: Active
Activity [20]: Active
GI50 [7]: < 10 nM
GI50 [21]: 21.9 nM
RatioGI50 [22]: >21.88
GI50 [23]: 21.9 nM
inhibition [10]: Active
inhibition [24]: Active
RatioGI50 [25]: 3.24
inhibition [26]: Active
GI50 [12]: 427 nM
GI50 [8]: < 10 nM
GI50 [27]: 70.8 nM
Activity [28]: Active
GI50 [9]: < 10 nM
inhibition [29]: Active
RatioGI50 [30]: 19.05
Activity [31]: Active
GI50 [32]: 417 nM

COc1cnc2c(c1)C(=O)c1c-2n(CCCN(C)C)c(=O)c2cc(OC)c(OC)cc12
inhibition [4]: Active

CC[C@@]1(O)C(=O)OCc2c1cc1n(c2=O)Cc2cc3c(CN(C)C)c(O)ccc3nc2-1 [TOPOTECAN]
inhibition [16]: Active
GI50 [23]: 44.7 nM
inhibition [26]: Active
inhibition [29]: Active
RatioGI50 [30]: >22.39
GI50 [32]: > 1000 nM

Source: ChEMBL document CHEMBL3124896, “Optimization of the lactam side chain of 7-azaindenoisoquinoline topoisomerase I inhibitors and mechanism of action studies in cancer cells” (2014)
